Laboratory results as given in PubChem BioAssay AID623886 (Johns Hopkins Ion Channel Center, 2012).
The source made the active and inactive calls.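 How the source made its calls: active means peak inhibition of the KCNQ2 potassium channel above 30% at some tested dose, plus a fitted dose response curve; inactive means no inhibition at any dose, or no curve.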

Target: Potassium voltage-gated channel subfamily KQT member 2 (Rattus norvegicus) (UniProt O88943)
Experiment: block of rat KCNQ2 potassium channel – cell-based, FluxOR thallium flux, concentration-response, selectivity assay for KCNK9 inhibitor project, SAR follow-up (AID 623886)
Conditions: KCNQ2 cell line, FluxOR thallium flux fluorescence; series mostly up to 30 µM
In short: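 Assay system: CHO cells expressing KCNQ2 potassium channel / Also added: K2SO4/Tl2SO4 stimulus (5x stock 25 mM, 7 mM) / Schedule: FluxOR dye loading 90 min, compound pre-exposure 20 min, both room temperature / Detection: kinetic thallium-sensitive dye fluorescence / Measure: fluorescence range-to-baseline ratio / Benchmarks: XE-991 full block / Replication: duplicate or more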

Potassium voltage-gated channel subfamily KQT member 2 (Rattus norvegicus), sequence (O88943 whole entry, looked up): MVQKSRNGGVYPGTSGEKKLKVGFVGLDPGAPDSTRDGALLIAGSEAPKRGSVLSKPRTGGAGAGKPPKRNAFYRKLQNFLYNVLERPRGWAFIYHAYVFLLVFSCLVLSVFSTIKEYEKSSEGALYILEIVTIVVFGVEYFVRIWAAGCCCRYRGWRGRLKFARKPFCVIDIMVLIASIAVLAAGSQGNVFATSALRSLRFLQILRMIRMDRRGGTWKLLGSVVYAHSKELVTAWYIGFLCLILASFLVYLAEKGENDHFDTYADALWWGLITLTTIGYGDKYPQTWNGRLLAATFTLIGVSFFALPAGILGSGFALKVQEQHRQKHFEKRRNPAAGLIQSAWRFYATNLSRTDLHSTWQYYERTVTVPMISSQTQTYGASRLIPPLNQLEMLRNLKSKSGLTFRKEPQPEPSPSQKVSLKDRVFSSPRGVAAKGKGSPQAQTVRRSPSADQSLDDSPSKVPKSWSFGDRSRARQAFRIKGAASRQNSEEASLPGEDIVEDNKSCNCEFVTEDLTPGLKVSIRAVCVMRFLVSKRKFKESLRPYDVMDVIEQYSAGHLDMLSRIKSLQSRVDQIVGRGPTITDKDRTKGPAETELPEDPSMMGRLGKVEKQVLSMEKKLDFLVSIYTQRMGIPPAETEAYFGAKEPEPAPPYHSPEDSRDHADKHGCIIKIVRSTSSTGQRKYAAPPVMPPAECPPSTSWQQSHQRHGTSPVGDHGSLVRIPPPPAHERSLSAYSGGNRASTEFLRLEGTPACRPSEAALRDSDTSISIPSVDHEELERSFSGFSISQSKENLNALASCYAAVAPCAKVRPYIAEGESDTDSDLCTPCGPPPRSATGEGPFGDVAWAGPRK

outcome, inactive:
Cc1cccc(NC(=O)c2ccccc2NC(=O)c2ccccc2)c1
Cc1cccc(C(=O)Nc2ccc(C(=O)Nc3ccccc3)cc2)c1
Cc1cccc(C(=O)Nc2cccc(C(=O)Nc3ccccc3)c2)c1
Cc1cccc(C(=O)Nc2ccccc2C(=O)Nc2ccccc2)c1
Cc1cccc(NC(=O)c2cccc(NC(=O)c3ccccc3)c2)c1
